Only some compounds are listed: those with a hit (about 2.1% of all), similar ones and a draw of the others.
APJ agonist = agonists of human APJ apelin receptor; P35414; CHO-K1 APJ PathHunter beta-arrestin, luminescence; 0% DMSO wells, 100% apelin; activation, % at 20 µM; actives 0.11% (n = 330,000);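 active = activation more than six SD over the plate average, tested at 20 µM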;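 also: 0% = DMSO alone and 100% = apelin-13 at 10 nM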
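Test system: CHO-K1 APJ beta-arrestin complementation cell line | Compound: Single test compound dose, 20 µM final, 1% DMSO | Incubation: Compound 90 min 25 °C, reagent 1 h | Measured by: beta-gal luminescence | Read-out basis: APJ–arrestin association signal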
EBI2 antag = antagonists of human EBI2 receptor; inhibition, % at 5 µM; EBI2 beta-arrestin recruitment, luminescence, 7a,25-OHC stimulated; actives 0.81% (n = 360,000); P32249; in the data active = inhibition above about 38%;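 also: enzyme fragment complementation signal reports receptor beta-arrestin coupling in cells; 0% = agonist plus DMSO wells and 100% = wells without agonist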
CXCR6 block = blocks human CXCR6 beta-arrestin recruitment. O00574. CHO-K1 PathHunter CXCR6 beta-arrestin, luminescence. inhibition, % at 20 µM. actives 0.36% (n = 360,000); in the data active = inhibition above about 34%, passing the limit was not always enough;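 also: antagonist mode with CXCL16 agonist at 10 nM final; 0% = 10 nM CXCL16 with DMSO and 100% = unstimulated wells without agonist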
m5-HT2A agonist = agonists of mouse serotonin 5-HT2A receptor (HTR2A) | activation, % at 7.6 µM | CHO-K1 mHTR2A beta-arrestin complementation, luminescence; percent of 30 µM serotonin response | actives 0.66% (n = 360,000) | P35363;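 active = activation above a run cutoff, the mean activation of all tested compounds plus 3 SD, cut at about 14% in these data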;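 also: 0% = plate median of compound wells and 100% = 30 µM serotonin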
Target sequence (P35363 whole entry, looked up): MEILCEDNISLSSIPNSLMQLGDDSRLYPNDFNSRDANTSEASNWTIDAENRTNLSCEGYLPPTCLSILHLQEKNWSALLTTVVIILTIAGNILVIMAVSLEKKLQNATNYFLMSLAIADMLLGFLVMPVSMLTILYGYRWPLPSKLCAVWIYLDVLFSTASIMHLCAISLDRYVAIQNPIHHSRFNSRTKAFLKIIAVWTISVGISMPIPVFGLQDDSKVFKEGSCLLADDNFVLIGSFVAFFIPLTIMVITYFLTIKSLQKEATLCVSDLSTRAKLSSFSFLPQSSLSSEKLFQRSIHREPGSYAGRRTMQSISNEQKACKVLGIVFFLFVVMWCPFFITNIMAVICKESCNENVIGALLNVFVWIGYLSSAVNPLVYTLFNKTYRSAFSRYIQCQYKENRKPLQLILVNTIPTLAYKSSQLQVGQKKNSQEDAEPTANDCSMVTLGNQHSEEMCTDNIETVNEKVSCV
CCR6 antag = antagonists of human CCR6 receptor. actives 0.49% (n = 340,000). AID 493098. CHO-K1 CCR6 PathHunter beta-arrestin, luminescence, CCL20-stimulated. P51684. inhibition, % at 20 µM;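 active = compounds whose inhibition of the agonist-driven luminescence signal at 20 µM reaches about 50%, limit read from the data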;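 also: cells stimulated with CCL20 at 14 nM final; plate controls were DMSO with CCL20 for no effect and DMSO without agonist for full effect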
APJ antagonist = antagonists of human APJ apelin receptor | P35414 | CHO-K1 APJ beta-arrestin complementation, luminescence | inhibition, % at 20 µM | actives 0.32% (n = 330,000) | AID 2521;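 active = inhibition above about 40% at 20 µM, limit read from the data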;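 also: cells challenged with 10 nM apelin-13 agonist together with compound; plate controls were apelin-13 plus DMSO wells for no effect and DMSO wells lacking apelin-13 for full effect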
APJ antag confirm = APJ receptor antagonism confirmation; shares compounds with APJ antagonist; APJ beta-arrestin recruitment, luminescence, antagonist mode; inhibition, % at 20 µM; actives 66% (n = 950); in the data active = inhibition above about 50%
Starred values were filed as active, the others as inactive; x = not tested or not shown.

SMILES	APJ agonist	EBI2 antag	CXCR6 block	m5-HT2A agonist	CCR6 antag	APJ antagonist	APJ antag confirm
CCCNC(=O)C1(C)CCCN(C(=O)c2sccc2C)C1 (centres undefined)	x	0.9	-4.5	1.3	x	x	x
Cc1ccc(C(=O)COC(=O)CNC(=O)c2ccc(Br)o2)cc1[N+](=O)[O-]	-13.7	8.9	22.0	5.8	36.3	48.3*	66.3*
Cc1cccc2cc3c(N)c(C(=O)N4CCOCC4)sc3nc12	-10.7	2.2	7.2	-5.7	23.1	51.1*	7.3
NS(=O)(=O)c1ccc(NC(=O)Cc2c(F)cccc2Cl)cc1	-3.3	-14.0	-0.9	7.1	11.9	-14.3	x
Oc1ccc(-c2nnc(Nc3cccc(O)c3)c3ccccc23)cc1	-3.0	-2.9	-3.6	3.0	6.4	67.5*	-2.3
COc1cccc(N=Nc2ccc(O)c3ncccc23)c1	-14.0	12.2	90.3*	-15.7	60.1*	66.3*	96.4*
CCN1/C(=C/c2ccc3ccccc3[n+]2CC)C=Cc2ccccc21	-2.2	3.5	54.9*	-5.3	61.5*	53.6*	94.5*
CN1CCN(c2nc(-c3ccccc3)ncc2S(C)(=O)=O)CC1	-3.7	1.7	4.9	-7.2	1.7	2.7	x
O=c1ccn(Cc2ccccc2)c(SCc2ccccc2)n1	x	4.2	6.6	2.1	5.6	x	x
Cc1ccc(N(C(=O)c2snc(C(N)=O)c2N)C(CC(C)C)C(=O)NC2CCCC2)cc1 (centres undefined)	-0.6	7.4	10.2	-3.0	-2.9	-16.1	x
Cn1c(O)c(N=Nc2nc(-c3ccccc3)cs2)c2ccccc21	-7.0	25.7	33.8	-1.3	60.7*	50.0*	61.6*
CN(CC(=O)Nc1cccc(F)c1)CC(=O)N(C)c1c(N)n(Cc2ccccc2)c(=O)[nH]c1=O	-4.3	-7.8	-0.7	6.3	21.8	9.2	x
COc1cc(C(=O)N2CCN(CC(O)COc3ccccc3)CC2)cc(OC)c1OC (centres undefined)	2.3	-1.7	-4.8	-7.1	2.7	-0.9	x
Cc1ccc(-c2c(C(=O)N/N=C/c3cccc(Cl)c3)nnn2-c2nonc2N)cc1	-8.1	17.3	8.9	-10.2	18.4	52.9*	62.4*
O=C(CN1C(=O)c2ccccc2C1=O)N1CCN(C(=O)c2ccco2)CC1	-1.8	-0.4	-0.6	1.4	-11.0	-11.5	x
N#Cc1cc(C#N)c(SCC(=O)N2CC(=O)Nc3ccccc32)nc1N	-5.9	2.9	3.6	8.9	10.9	-5.0	x
O=C(COC(=O)c1cccnc1)c1ccc(Cl)c(Cl)c1	-14.4	9.7	36.8	-3.0	81.0*	84.7*	77.8*
O=C(Nc1cccc([N+](=O)[O-])c1)Nc1ccc2c(c1)OCCO2	-3.8	4.9	-1.6	-7.2	20.2	42.2*	5.8
CC(=O)CC(C)(C)Nc1nc2ccc([N+](=O)[O-])cc2o1	2.1	5.4	-1.6	-2.2	-4.2	-14.7	x
CCC(=O)Nc1ccccc1C(=O)N1CCOCC1	-4.0	-8.8	-4.1	0.3	0.1	5.1	x
COc1ccc(/C=C/c2ccc3c(Br)ccc(O)c3n2)cc1	-0.7	1.8	8.8	2.1	21.8	-1.5	x
Cn1c(=O)c(C(=S)NC(=O)C2CC2)c(N)n(Cc2ccccc2)c1=O	-12.7	x	x	x	x	41.9*	72.1*
O=c1[nH]cc(C=NNc2ccccc2)c(=O)[nH]1	x	-7.2	-6.2	-3.4	x	x	x
O=C(COC(=O)c1ccc(O)cc1)Nc1ccccc1	0.4	-7.8	1.1	-0.8	23.7	-18.7	x
O=[N+]([O-])c1cc(S(=O)(=O)Nc2cccc(Cl)c2)ccc1N/N=C/c1ccc(N2CCOCC2)cc1	-11.7	8.8	36.3	-4.4	50.3*	48.5*	95.5*
S=C(Nc1ccccc1)Nc1ccccn1	x	-1.8	4.9	-4.1	x	x	x
O=C(O)c1ccc(NC2=C/C(=N/S(=O)(=O)c3cccs3)c3ccccc3C2=O)cc1	x	-27.8	14.1	-4.9	x	x	x
